Sampled rows, rich in hits. Any-hit rate of the full collection: about 3.8%.
Beta apoptosis: inhibitors of cytokine-induced beta cell apoptosis, primary screen, luminescence | INS-1E cytokine-induced death, ATP luminescence, 48 h; percent of positive-control rescue, neutral wells zero | protection from apoptosis, % (concentration not given with the values) | actives 0.8% (n = 300,000);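 active = Every replicate reaches about 75%, or at least half do and their mean reaches it too, limit read from the data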;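 also: 0% = cytokine-treated negative control wells and 100% = positive control rescue; higher means more ATP so stronger rescue from cytokine killing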
ANO1 activ: TMEM16A chloride channel activators or potentiators, primary screen, cell-based, HTS; B-score at 10 µM; Anoctamin-1 (Mus musculus), Q8BHY3; AID 623877, 2012; actives 0.3% (n = 340,000); HEK293 TMEM16A/YFP-H148Q/I152L, iodide quench fluorescence; stronger effect = lower value;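 active = fluorescence-ratio B-score plate-corrected deviation score at least 3 library SD below zero, with starting fluorescence score within 5 deviations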;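 also: channel opened by trigger with iodide after compound preincubation; score built on the fluorescence ratio of max minus min over baseline; more negative score means more quench and so TMEM16A activation or potentiation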
ANO1 block: TMEM16A chloride channel inhibitors, primary screen, cell-based, HTS. Anoctamin-1 (Mus musculus), Q8BHY3. HEK293 TMEM16A/YFP iodide influx fluorescence, ionomycin. normalized B-score (activity score, 25-100; higher = stronger inhibition) at 10 µM. actives 1.2% (n = 310,000);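 active = ratio plate-corrected score three or more library SD toward inhibition, starting fluorescence score within five deviations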;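 also: score derived from kinetic fluorescence span divided by baseline fluorescence per well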
CSC inhib: cancer stem cell viability inhibitors, primary screen, luminescence | cancer stem cell-like cells viability | inhibition, % at 7.5 µM | actives 1.1% (n = 300,000) | AID 2717, 2010; in the data active = inhibition above about 75%; tested in HMLE shEcad cells
MC4R barr agon: MC4R agonists recruiting beta-arrestin, primary screen, cell-based, luminescence, agonist arm of biased-ligand search | Melanocortin receptor 4 (Homo sapiens), P32245 | U2OS MC4R beta-arrestin complementation; percent of melanotan II response, DMSO zero | activation, % at 8.9 µM | actives 0.98% (n = 360,000);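 active = activation above a per-plate cutoff, the mean activation of sample wells on that plate plus 3 SD, cut at about 8% in these data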
MC4R antagonist: MC4R antagonists of cAMP signaling, primary screen, cell-based, TR-FRET, antagonist arm of biased-ligand search | Melanocortin receptor 4 (Homo sapiens), P32245 | MC4R-expressing cells, MTII-stimulated cAMP, LANCE TR-FRET | inhibition, % at 6.5 µM | actives 0.48% (n = 360,000);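 active = inhibition above its plate's cutoff, the mean of tested wells on that plate plus 3 SD, cut at about 29% in these data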;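 also: 0% = Melanotan II alone and 100% = Melanotan II plus saturating MCL0020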
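Assay system: U2OS cells stably expressing human melanocortin 4 receptor (MC4R) / Dosing: 6.5 µM / Timing: compound 30 min, challenge 1 h, detection 1 h / Measured by: Eu-cAMP/anti-cAMP TR-FRET, emission 671 nm / Replicates: singlicate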
MC4R barr ag: MC4R beta-arrestin agonists, retest, confirmation, cell-based, luminescence, U2OS; activation, % at 8.9 µM; U2OS MC4R beta-arrestin recruitment; scaled DMSO 0%, Melanotan II 100%; actives 31% (n = 2,400); AID 602192, 2012; shares compounds with MC4R barr agon;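 active = mean activation across replicates above the hit cutoff set in the earlier primary screen, cut at about 8% in these data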
MOR-DOR barr ag: agonists of MOR-DOR heterodimerization, counter-screen for MC4R biased agonist project, cell-based, luminescence. shares compounds with MC4R barr agon. U2OS PathHunter beta-arrestin, beta-gal luminescence; percent of deltorphin B response, DMSO zero. activation, % at 9.2 µM. actives 5.8% (n = 2,400);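 active = mean activation across replicates exceeds the hit threshold derived in the earlier primary screen, cut at about 18% in these data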;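 also: 100% = deltorphin B at 0.9 µM final and 0% = DMSO alone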
Target sequence (P35372 whole entry, looked up): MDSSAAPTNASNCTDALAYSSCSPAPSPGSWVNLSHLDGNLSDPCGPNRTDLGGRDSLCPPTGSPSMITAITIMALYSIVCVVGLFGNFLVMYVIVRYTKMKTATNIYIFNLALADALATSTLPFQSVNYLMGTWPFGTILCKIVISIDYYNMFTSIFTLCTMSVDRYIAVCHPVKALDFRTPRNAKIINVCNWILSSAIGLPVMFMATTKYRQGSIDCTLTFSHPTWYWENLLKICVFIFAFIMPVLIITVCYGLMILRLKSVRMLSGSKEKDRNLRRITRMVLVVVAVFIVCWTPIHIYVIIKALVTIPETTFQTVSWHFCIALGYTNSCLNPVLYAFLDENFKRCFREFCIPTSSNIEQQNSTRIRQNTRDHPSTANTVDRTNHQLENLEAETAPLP
Target sequence (P41143 whole entry, looked up): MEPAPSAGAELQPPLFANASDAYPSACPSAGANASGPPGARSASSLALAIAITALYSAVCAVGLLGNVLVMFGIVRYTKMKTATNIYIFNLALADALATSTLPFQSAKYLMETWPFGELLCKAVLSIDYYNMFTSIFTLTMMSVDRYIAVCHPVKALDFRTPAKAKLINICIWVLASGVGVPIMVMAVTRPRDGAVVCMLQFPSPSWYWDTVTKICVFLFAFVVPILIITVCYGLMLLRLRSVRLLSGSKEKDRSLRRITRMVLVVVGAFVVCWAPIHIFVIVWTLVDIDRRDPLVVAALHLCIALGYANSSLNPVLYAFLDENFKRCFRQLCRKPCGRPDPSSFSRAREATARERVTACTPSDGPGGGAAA
* hit, by the source's call; i = inactive; · = no result shown.

SMILES	Beta apoptosis	ANO1 activ	ANO1 block	CSC inhib	MC4R barr agon	MC4R antagonist	MC4R barr ag	MOR-DOR barr ag
COc1cc(C(=O)Nc2ccc(NC(=O)c3ccccc3Cl)nc2)cc(OC)c1OC	11	i	i	1	0	0	·	·
CCC(C)NC(=O)Cc1c(C)c2cc3c(cc2oc1=O)OC(C)(C)CC3 (centres undefined)	3	i	i	-4	-1	17	·	·
COc1ccc(-c2oc3ccccc3c2C(=O)OCc2ccccc2)cc1	-3	i	i	-16	0	-1	·	·
COCCNC(=O)CSc1nc2cc(OC)c(OC)cc2c(=O)n1Cc1ccc(OC)cc1	-8	i	i	-5	-1	9	·	·
O=C1CSC(=S)N1N=Cc1ccc2c(c1)OCO2	·	i	·	·	-2	-2	·	·
Cc1ccc(C(=O)Nc2ncc(Cc3ccc(SC(F)F)cc3)s2)cc1	14	i	i	-23	18*	-17	9.0*	4
Cc1ccc(CNC(=O)c2ccc([N+](=O)[O-])o2)cc1	-27	i	i	-6	-2	3	·	·
CN(Cc1cccc2ccccc12)C(=O)c1cc(COc2c(F)cccc2F)on1	1	i	i	5	-3	4	·	·
O=C(Nc1ccc(F)cc1)C1C(c2ccccc2)C1(Cl)Cl (centres undefined)	7	i	i	61	15*	-2	0	11
NC(Cc1ccc(C(F)(F)F)cc1)c1csc(Nc2ccc(C(=O)NCc3ccco3)cn2)n1 (centres undefined)	·	·	·	·	16*	11	32*	13
CN1CCN(C2=CC3=CC(=C(C#N)C#N)CCC3CC2)CC1 (centres undefined)	·	-41*	·	·	15*	-24	14*	7
O=C(CCc1ccccc1)N/N=C/c1cc(Br)ccc1O	9	i	i	-16	15*	1	-1	7
COc1ccc2nc(C)cc(SCC(=O)N/N=C/c3ccc(O)c(O)c3)c2c1	-1	i	i	20	-2	-8	·	·
COc1ccc(NC(=O)CN(C)C(=O)/C=C/c2ccc(OCc3ccccc3)cc2)cc1	33	i	i	·	19*	-1	8	12
CCOc1ccc(-c2n[nH]c(C)c2Oc2ccccc2OC)c(O)c1	-5	i	i	9	12*	11	3	7
Cc1cc(C)cc(OCC(=O)Nc2nc(-c3ccccn3)cs2)c1	·	i	·	·	12*	-9	3	3
Cc1c(Cc2ccccc2)sc(NC(=O)c2ccco2)c1C(N)=O	-3	i	i	13	9.7*	-7	0	5
O=C(c1nc[nH]c1C(=O)N1CCN(c2ccccc2)CC1)N1CCN(c2ccccc2)CC1	-2	i	·	-7	-2	0	·	·
O=C(c1ccccc1)c1ccc2ccccc2c1	·	i	·	·	4	5	·	·
COCCCNC(=O)c1c(N)n(/N=C/c2cccnc2)c2nc3ccccc3nc12	·	i	i	4	10*	3	5	5
